Results from publication PMC4569680 (Advances in Therapy, 2015).
Read-outs that look alike come from different tables or passages of the source. Marks after values point to notes of the source that are not given here.

Experiments:
[1] = 24-h urinary excretion rate of unchanged canagliflozin; format: in vivo, human; details: for Urinary excretion rate: mean (SD)
Procedure, shortened: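 Urine was collected 0–24 h on Days 1 and 16 during once-daily dosing at 25, 100, 200 or 400 mg, given on Day 1 and Days 3–16 between 8:00 and 9:00 a.m. A standardized breakfast followed within 10 min. Unchanged drug was measured by solid-phase extraction and HPLC-MS/MS with a 13C6-labelled internal standard. The validated range was 1–2000 ng/mL.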

[2] = test system: Japanese patients with T2DM; assay: Renal threshold for glucose excretion; format: in vivo, human; details: Days 1 and 16, versus baseline Day 0
Procedure, shortened: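 RTG was calculated post hoc for Days 0, 1 and 16 from measured plasma glucose, UGE and estimated glomerular filtration rate. Day 0 was a single-blind placebo baseline after an overnight fast; standardized meals were given at about 0, 4.5 and 10.5 h post-dose.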

[3] = test system: Japanese patients with T2DM; assay: Urinary glucose excretion; format: in vivo, human; details: for mean change from baseline in UGE0–24h: Day 1
Procedure, shortened: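 Urine was collected in timed intervals (0–2 through 13–24 h) on Days 0, 1 and 16, and as 0–24 h pools on Days 2–6, 15, 17 and 18. Dosing was 25–400 mg or placebo QD on Day 1 and Days 3–16. Change from the Day 0 single-blind placebo baseline was determined on each collection day.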

[4] = format: in vivo, human; details: for AR (accumulation ratio): AUC0–24h Day 16 / AUC0–24h Day 1, mean (SD)
Procedure, shortened: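 Patients received 25–400 mg QD or placebo on Day 1 and Days 3–16, fasted overnight, with a standardized breakfast within 10 min. Venous blood was drawn at 0, 0.5, 1, 1.5, 2, 3, 4, 6, 8 and 12 h on Days 1 and 16, and before breakfast on Days 2, 17 and 18. Drug was measured by HPLC-MS/MS, range 1–2000 ng/mL. AR = AUC0–24h Day 16/Day 1; linearity factor = AUC0–24h Day 16/AUC0–∞ Day 1.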

[5] = test system: Japanese patients with T2DM; assay: Volume-related safety; format: in vivo, human
Procedure, shortened: (§1)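 Volume-related safety was followed as changes from baseline in blood and urinary laboratory parameters: urine volume, sodium excretion, urine and serum osmolality, and hematocrit. Vital signs covered blood pressure, pulse rate and body temperature. Patients received 25–400 mg QD or placebo on Day 1 and Days 3–16 with standardized meals. Urine was collected in timed intervals or 0–24 h pools.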

[6] = test system: Japanese patients with T2DM; assay: Adverse events; format: in vivo, human
[7] = test system: Japanese patients with T2DM; assay: Urinary electrolyte excretion in 24 hours; format: in vivo, human
Procedure, shortened: as §1

[8] = cited from earlier work
[9] = 25 mg QD repeated dose, Day 16, mean (SD), n = 12
[10] = 25 mg single dose, Day 1, mean (SD), n = 12
[11] = 100 mg QD repeated dose, Day 16, mean (SD), n = 12
[12] = 100 mg single dose, Day 1, mean (SD), n = 12
[13] = 200 mg QD repeated dose, Day 16, mean (SD), n = 14
[14] = 200 mg single dose, Day 1, mean (SD), n = 14
[15] = 400 mg QD repeated dose, Day 16, mean (SD), n = 13
[16] = 400 mg single dose, Day 1, mean (SD), n = 13
[17] = canagliflozin groups pooled, 2 cases in 2 of 51 patients

Structure (SMILES): Cc1ccc([C@@H]2O[C@H](CO)[C@@H](O)[C@H](O)[C@H]2O)cc1Cc1ccc(-c2ccc(F)cc2)s1 [Canagliflozin]
- Urinary excretion rate ([1]; 25 mg QD repeated dose, Day 16, 0–24 h, n = 12): 0.599 (0.183) %
- Urinary excretion rate ([1]; 25 mg single dose, Day 1, 0–24 h, n = 12): 0.387 (0.070) %
- Urinary excretion rate ([1]; 100 mg QD repeated dose, Day 16, 0–24 h, n = 12): 0.641 (0.204) %
- Urinary excretion rate ([1]; 100 mg single dose, Day 1, 0–24 h, n = 12): 0.384 (0.084) %
- Urinary excretion rate ([1]; 200 mg QD repeated dose, Day 16, 0–24 h, n = 14): 0.614 (0.195) %
- Urinary excretion rate ([1]; 200 mg single dose, Day 1, 0–24 h, n = 14): 0.424 (0.107) %
- Urinary excretion rate ([1]; 400 mg QD repeated dose, Day 16, 0–24 h, n = 13): 0.495 (0.153) %
- Urinary excretion rate ([1]; 400 mg single dose, Day 1, 0–24 h, n = 13): 0.385 (0.097) %
- 24-h urinary excretion rate of unchanged canagliflozin ([1]; Day 1, means at each dose): approximately 0.4%
- 24-h urinary excretion rate of unchanged canagliflozin ([1]; Day 16, means at each dose): 0.5–0.6%
- RTG0–24h [2]: decreased
- UGE after the last administration ([3]; 24–48 and 48–72 h after the last administration, ≥100 mg): increase in UGE was detected
- mean change from baseline in UGE0–24h ([3]; 25-mg group): approximately 60 g/day
- mean change from baseline in UGE0–24h ([3]; 100–400-mg groups): 80 to 110 g/day
- AUC0–24h [4, 9]: 1556 (387) ng·h/mL
- C max [4, 9]: 263 (91) ng/mL
- t 1/2 [4, 9]: 14.21 (7.46) h
- t max ([4]; 25 mg QD repeated dose, Day 16, median [min–max], n = 12): 1.0 [1.0–3.0] h
- AUC0–24h [4, 10]: 1295 (240) ng·h/mL
- C max [4, 10]: 248 (55) ng/mL
- t 1/2 [4, 10]: 10.70 (1.76) h
- t max ([4]; 25 mg single dose, Day 1, median [min–max], n = 12): 1.0 [1.0–2.0] h
- AR (accumulation ratio) ([4]; 25 mg, n = 12): 1.19 (0.12)
- AUC0–24h [4, 11]: 6635 (1367) ng·h/mL
- C max [4, 11]: 1136 (330) ng/mL
- t 1/2 [4, 11]: 11.81 (3.22) h
- t max ([4]; 100 mg QD repeated dose, Day 16, median [min–max], n = 12): 1.0 [1.0–1.5] h
- AUC0–24h [4, 12]: 5468 (899) ng·h/mL
- C max [4, 12]: 1126 (228) ng/mL
- t 1/2 [4, 12]: 10.22 (1.89) h
- t max ([4]; 100 mg single dose, Day 1, median [min–max], n = 12): 1.0 [1.0–1.5] h
- AR (accumulation ratio) ([4]; 100 mg, n = 12): 1.21 (0.12)
- t 1/2 ([4]; 200 mg QD repeated dose, Day 16, mean (SD), n = 13): 16.16 (5.87)^c h
- AUC0–24h [4, 13]: 16,716 (5464) ng·h/mL
- C max [4, 13]: 2688 (805) ng/mL
- t max ([4]; 200 mg QD repeated dose, Day 16, median [min–max], n = 14): 1.3 [1.0–1.5] h
- AUC0–24h [4, 14]: 11,991 (3042) ng·h/mL
- C max [4, 14]: 2304 (539) ng/mL
- t 1/2 [4, 14]: 13.26 (4.96) h
- t max ([4]; 200 mg single dose, Day 1, median [min–max], n = 14): 1.0 [1.0–1.5] h
- AR (accumulation ratio) ([4]; 200 mg, n = 14): 1.38 (0.17)
- t 1/2 ([4]; 400 mg QD repeated dose, Day 16, mean (SD), n = 12): 15.76 (5.56)^d h
- AUC0–24h [4, 15]: 30,766 (7916) ng·h/mL
- C max [4, 15]: 5236 (1123) ng/mL
- t max ([4]; 400 mg QD repeated dose, Day 16, median [min–max], n = 13): 1.0 [1.0–1.5] h
- AUC0–24h [4, 16]: 21,836 (4983) ng·h/mL
- C max [4, 16]: 5028 (1733) ng/mL
- t 1/2 [4, 16]: 12.15 (2.34) h
- t max ([4]; 400 mg single dose, Day 1, median [min–max], n = 13): 1.0 [1.0–3.0] h
- AR (accumulation ratio) ([4]; 400 mg, n = 13): 1.42 (0.29)
- mean accumulation ratios (ARs) ([4]; AUC0–24h Day 16 / AUC0–24h Day 1, across doses 25–400 mg): 1.19–1.42
- linearity factors ([4]; AUC0–24h Day 16 / AUC0–∞ Day 1, any dose (25, 100, 200, 400 mg)): ~1
- elimination half-life (t 1/2) ([4]; Day 1, across doses 25–400 mg): 10.22 to 13.26 h
- elimination half-life (t 1/2) ([4]; Day 16, across doses 25–400 mg): 11.81 to 16.16 h
- t max ([4]; Day 16, across doses 25–400 mg): 1.0 to 1.3 h
- plasma concentration reaches steady state ([4]; repeated QD dosing from Day 3, all doses): ≤ 7 days
- 24-h urine volume ([5]; Day 1, canagliflozin groups): slightly increased
- change in urine osmolality over time from baseline ([5]; Day 1, canagliflozin-treated groups): trend toward an increase
- pulse rate and incidence of orthostatic hypotension ([5]; data not shown): No increases were observed
- hematocrit level ([5]; during the study period): remained unchanged
- serum osmolality ([5]; during the treatment period): maintained constant
- mean systolic and diastolic blood pressures ([5]; groups that received ≥100 mg): tended to decrease
- nasopharyngitis, patients with AE ([6]; canagliflozin groups pooled, 1 case in 1 of 51 patients): 2.0%
- dizziness, patients with AE [6, 17]: 3.9%
- toothache, patients with AE [6, 17]: 3.9%
- urine ketone body present, patients with AE ([6]; canagliflozin groups pooled, 3 cases in 3 of 51 patients): 5.9%
- anemia, patients with AE ([6]; canagliflozin groups pooled, 4 cases in 4 of 51 patients): 7.8%
- diarrhea, patients with AE ([6]; canagliflozin groups pooled, 6 cases in 5 of 51 patients): 9.8%
- occult blood positive, patients with AE ([6]; canagliflozin groups pooled, 14 cases in 12 of 51 patients): 23.5%
- urinary ketones observed ([6]; canagliflozin-treated groups, all mild): 3 patients
- urinary ketones observed ([6]; dose of 200 mg): 2 cases
- urinary ketones observed ([6]; dose of 400 mg): 1 case
- tolerability ([6]; short-term study, patients with T2DM, 25–400 mg): well tolerated
- AEs related to skin disorders ([6]; whole study): not observed
- urinary sodium excretion ([7]; Day 1, reversed within a week): transient nominal increase
- urinary excretion of electrolytes (potassium, chloride, calcium, magnesium, inorganic phosphorus) ([7]; canagliflozin-treated groups compared with the placebo group): No remarkable changes were observed

Structure (SMILES): NS(=O)(=O)c1cc2c(cc1Cl)N=CNS2(=O)=O [chlorothiazide]
- persistence of diuretic effects [8]: about 1 week
